# Screens deposited in PubChem by several laboratories.
# Apaf-1 inh: blocks human Apaf-1 apoptosome activity; O14727; reconstituted apoptosome caspase-3 activity, DEVD-Rh110 fluorescence; inhibition, % at 20 µM; hit rate 0.71% among 330,000; AID 489030; active means inhibition of at least 40% at 20 µM;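 further: plate controls were DMSO wells for no effect and DEVD-CHO caspase inhibitor wells for full effect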
#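 Assay system: Apoptosome proteins | Medium: pH 7.5 Hepes buffer with CHAPS, BSA, DTT | Also added: Cytochrome c and DEVD-Rh110 substrate | Times: 30 min plus 50 min, RT | Detection: Rhodamine 110 fluorescence at Ex 480/Em 540 nm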
# pPAFAH FP inh: inhibitors of human plasma PAF acetylhydrolase (pPAFAH). Q13093. recombinant pPAFAH, FP-rhodamine probe fluorescence polarization. inhibition, % at 3.39 µM. hit rate 1.5% among 330,000. AID 463082;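 active means inhibition above the mean inhibition across the screen plus 3 SD, cut at about 25% in these data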;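 further: inhibitors block binding of the rhodamine activity-based probe so polarization drops; 0% = enzyme with DMSO and 100% = wells lacking pPAFAH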
# PAFAH2 FP inh: inhibitors of human PAFAH2. Q99487. recombinant PAFAH2, FP-rhodamine activity probe, fluorescence polarization. inhibition, % at 3.39 µM. hit rate 0.99% among 340,000. AID 492956;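 active means inhibition above the mean over all tested compounds plus 3 SD, cut at about 30% in these data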;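 further: inhibitors block probe labeling of enzyme so polarization drops; 0% = enzyme with DMSO and 100% = wells lacking PAFAH2 protein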
# PAFAH1B3 FP inh: blocks human PAF acetylhydrolase 1B catalytic subunit 3; recombinant PAFAH1B3, FP-rhodamine probe, fluorescence polarization; AID 492972; hit rate 0.28% among 340,000; inhibition, % at 3.39 µM;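 active means inhibition above the screen-wide average of all tested compounds plus 3 SD, cut at about 25% in these data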;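 further: 0% = enzyme with DMSO only and 100% = wells lacking PAFAH1B3 protein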
# Target sequence (Q15102 whole entry, looked up): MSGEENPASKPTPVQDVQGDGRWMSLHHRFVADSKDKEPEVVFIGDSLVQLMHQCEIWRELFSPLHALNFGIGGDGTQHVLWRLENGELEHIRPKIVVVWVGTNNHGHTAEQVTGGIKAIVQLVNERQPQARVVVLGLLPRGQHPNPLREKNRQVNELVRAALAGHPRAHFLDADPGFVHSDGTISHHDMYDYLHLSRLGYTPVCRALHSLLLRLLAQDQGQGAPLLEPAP
# PAFAH1B2 FP inh: blocks human PAF acetylhydrolase 1b catalytic subunit 2; hit rate 1.2% among 340,000; recombinant PAFAH1B2, FP-rhodamine activity probe, fluorescence polarization; AID 492953; inhibition, % at 3.39 µM;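 active means inhibition above the mean of all tested compounds plus 3 SD, cut at about 24% in these data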;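 further: 0% = enzyme with DMSO and 100% = wells lacking PAFAH1B2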
# Target sequence (P68402 whole entry, looked up): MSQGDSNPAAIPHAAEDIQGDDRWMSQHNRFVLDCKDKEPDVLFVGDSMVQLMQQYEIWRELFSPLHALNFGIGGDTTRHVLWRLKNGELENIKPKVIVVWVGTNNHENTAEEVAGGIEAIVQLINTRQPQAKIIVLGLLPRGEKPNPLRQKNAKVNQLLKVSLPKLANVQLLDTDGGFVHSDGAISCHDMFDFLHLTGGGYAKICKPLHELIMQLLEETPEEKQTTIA
# PAFAH2 FP conf: PAFAH2 (human) inhibition, confirmed; shares compounds with PAFAH2 FP inh; inhibition, % at 3.39 µM; recombinant PAFAH2, FP-rhodamine activity probe, fluorescence polarization; AID 493030; hit rate 65% among 2,300;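 active means mean inhibition over three repeats above a set limit taken from the earlier primary screen, cut at about 30% in these data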;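 further: inhibitor blocks binding of rhodamine activity probe so polarization falls; 0% = enzyme with DMSO and 100% = wells lacking PAFAH2 protein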
# * marks the source's active call; other numbers are inactive results; x = no result given. Rows were chosen to be rich in hits. Some 3.1% of all compounds tested hit in one or more screens of this group.
SMILES,Apaf-1 inh,pPAFAH FP inh,PAFAH2 FP inh,PAFAH1B3 FP inh,PAFAH1B2 FP inh,PAFAH2 FP conf
Cc1c(C(c2cccc(Br)c2)c2c(C)n(C)n(-c3ccccc3)c2=O)c(=O)n(-c2ccccc2)n1C,-6,1,39*,4,2,20
O=C(O)c1cc(Cl)c(Cl)cc1C(=O)NCc1ccco1,1,3,-6,14,6,x
CC(Oc1ccc(-c2ccccc2)c(F)c1)c1ccn(S(=O)(=O)c2ccc(Cl)cc2)n1 (stereo not drawn),16,5,1,-8,-5,x
O=C(NNC(=O)c1csc(N2CCOCC2)n1)c1ccc(=O)[nH]c1,-8,1,4,3,4,x
NC(=O)COC(=O)c1ccccc1SCC(=O)NC1CCCCCC1,-2,4,61*,1,-2,49*
COc1ccccc1N(CC(=O)N1CCOCC1)S(C)(=O)=O,-7,-4,2,14,6,x
Cc1ccccc1-n1ncc2c1CC(C)(C)CC2NC(=O)CCCN1CCCC1=O (stereo not drawn),6,6,0,4,-6,x
COc1ccc(NC(=O)c2ccc(Cl)c(S(=O)(=O)NCC3CCCO3)c2)c(OC)c1 (stereo not drawn),5,11,2,11,-2,x
Cc1noc(C)c1COc1ccc(C(=O)OCC(=O)Nc2ccc3c(c2)OCO3)cc1,15,15,80*,3,0,86*
COc1cccc(CNc2ccccn2)c1O,1,2,5,3,2,x
COc1ccc(NC(=O)COC(=O)c2ccc3ccccc3n2)cc1,-2,18,6,3,-2,x
Cc1ccc(NC(=O)COC(=O)CCC2CCCC2)c(Br)c1,23,18,31*,6,2,14
O=C(COC(=O)c1ccc2c(c1)OCCO2)NCCC1=CCCCC1,-13,17,58*,2,-1,47*
O=C(CNC(=S)N(CCCN1CCOCC1)Cc1cccs1)NCc1ccc(Cl)cc1,6,4,48*,0,7,37*
O=C(COC(=O)c1ccc2c(c1)OCO2)Nc1ccccc1F,-4,6,54*,7,2,49*
COc1cc(OC)c2c(-c3ccccc3)cc(=O)oc2c1C(CCN1CCCC(C)C1)c1ccc(N(C)C)cc1 (stereo not drawn),23,5,-4,6,-2,x
O=C(COC(=O)c1ccc(O)cc1)Nc1ccccc1-c1ccccc1,13,6,46*,9,7,39*
Cc1ccc(N=C2NC(=O)/C(=C/c3cccnc3)S2)cc1C,-12,5,32*,0,4,23
CCC(=O)c1cn(/C(=C\C(=O)OC(C)(C)C)CCC(OC)OC)cc1CC,5,-3,0,2,2,x
CC(C)CCOc1ccc(C(=O)NNC(=O)CNC(=O)c2ccccc2F)cc1,12,4,-2,6,4,x
Cc1ccc(NC(=O)COC(=O)c2ccc3c(c2)NC(=O)C2CCCN32)cc1 (stereo not drawn),17,6,68*,-13,-10,76*
C=CCOc1ccc(/C=C/C(=O)OCC(=O)NC2CCCCCCC2)cc1,5,-3,67*,6,2,72*
COc1ccc(Cl)cc1C(=O)NNC(=O)C1CCCO1 (stereo not drawn),1,x,7,2,5,x
CCOCCN1CCN(C2c3ccccc3CSc3ccccc32)CC1 (stereo not drawn),-10,0,8,2,7,x
O=C(COC(=O)c1ccc(Br)cc1)NC(=O)NCc1ccccc1,12,4,-2,9,2,x
SMILES,Apaf-1 inh,pPAFAH FP inh,PAFAH2 FP inh,PAFAH1B3 FP inh,PAFAH1B2 FP inh,PAFAH2 FP conf
O/N=C1\CCCc2c1nc(-c1ccccc1F)n2O,-10,3,x,x,x,x
COc1cccc(NC(=S)NCc2ccc3c(c2)cc(C)n3C)c1,x,x,8,2,9,x
COc1ccc(-c2nn3c(-c4ccccc4)nnc3s2)cc1,11,2,10,6,-3,x
O=C(CCc1ccccc1)NC(=S)Nc1ccccc1[N+](=O)[O-],20,-2,5,1,8,x
Nc1cccnc1Sc1ccc(Cl)cc1,-2,-3,-3,0,3,x
O=C1CC(/C=C/c2ccccn2)=Nc2ccccc2N1,3,5,3,9,2,x
O=C(COC(=O)c1cccc(S(=O)(=O)N2CCCCCC2)c1)Nc1ccccc1C(F)(F)F,2,18,58*,0,2,36*
CCN1C(=S)N[C@@H](c2cccs2)C(C(=O)OC)=C1C,4,-3,-4,-2,-2,x
NC1=C(Cl)C(=O)c2ccccc2C1=O,x,x,3,21,8,x
CNC(=O)C(C)Sc1ccc(S(=O)(=O)N2CCOCC2)cn1 (stereo not drawn),-5,-6,-8,6,0,x
COCCN(CC1CCCN(C2Cc3ccccc3C2)C1)C(=O)CSC (stereo not drawn),-13,-2,37*,1,2,23
O=C(O/N=C1\CCCc2ccccc21)c1cccs1,18,-1,42*,4,4,-5
Cc1nc2ccc(S(=O)(=O)NCC(=O)NCc3ccc4c(c3)OCO4)cc2s1,-2,6,13,4,6,x
Cc1ccc(-c2csc(/C(C#N)=C(\O)CCl)n2)cc1,x,x,33*,0,-4,31*
Cc1ccc(S(=O)(=O)N(C)C)cc1NC(=O)COC(=O)c1ccc2c(c1)NC(=O)CS2,10,4,52*,8,4,43*
O=C(OCc1nnc(-c2ccccc2)o1)c1ccc(Cl)cc1,x,10,43*,1,4,37*
CCOc1ccc(C(=O)OCC(=O)NC2CCCC2)cc1OCC,1,14,84*,4,0,82*
Cn1c(=O)c2ccccc2n(Cc2cccc(F)c2)c1=O,0,0,2,-5,5,x
CC(C)N(C(=O)CSc1nc2ccccc2n1Cc1ccccc1)C(C)C,21,4,-9,0,1,x
Cc1ccc(C)c(NC(=O)COC(=O)c2ccc3c(c2)OCCO3)c1,15,1,53*,6,1,61*
CCC(CC)NC(=O)COC(=O)c1cc(Br)ccc1Cl,-1,6,33*,0,3,26
COc1ccc(CNC(=O)Cc2ccc(NC(=O)C3=C(C)OCCS3)cc2)cc1,-4,24,2,-2,-3,x
COc1cc(C(=O)NNC(=S)NC(=O)c2ccc(F)cc2)cc(OC)c1OC,4,7,51*,5,9,23
CC1CC1C(=O)OCC(=O)Nc1cccc([N+](=O)[O-])c1 (stereo not drawn),-12,-1,82*,1,6,84*
Cc1cc(C)cc(SCc2noc(C(=O)NCCC(C)C)c2C(=O)NCCC(C)C)c1,21,-2,-10,0,-3,x
CCc1ccc(CN(C)Cc2nc(Cc3cccc(C(F)(F)F)c3)no2)nc1,10,17,6,13,5,x
